Experimental data gathered from unrelated publications.
Compare with care: the assays were run in different laboratories.
Target: Platelet-derived growth factor receptor beta (PDGFRB, Homo sapiens, UniProt P09619)

CC(C)(C)c1nc2c(s1)c1nc(N)ncc1c1ccc(NS(=O)(=O)c3c(F)cccc3F)c(F)c12 — remaining activity (enzyme activity; inhibitor; radiometric; 1 µM): 105%
CNC(=O)c1cc(Oc2ccc(NC(=O)Nc3ccc(Cl)c(C(F)(F)F)c3)cc2)ccn1 — remaining signal (cell-free assay; 0.5 µM): 12%
COc1cc2ncnc(Nc3ccc(Oc4ccccc4)cc3C)c2cc1OC — inhibition (enzyme activity; inhibitor; 1 µM): 2%
Cc1ccc(Nc2nccc(N(C)c3ccc4c(C)n(C)nc4c3)n2)cc1S(N)(=O)=O — inhibition (enzyme activity; inhibitor; 10 µM): 97%
O=C(Nc1cnn(-c2csc(C(=O)NC3COC3)c2)c1)Nc1ccccc1Cl — remaining activity (enzyme activity; inhibitor; 5 µM): 107%
O=C(Nc1cccnn1)N1CCC(=Cc2cccc(Oc3ccc(C(F)(F)F)cn3)c2)CC1 — remaining binding (cell-free assay; competition with immobilised ligand; 1 µM): 97%
CC(C)c1ccc(NC(=O)c2cccs2)c(-c2nc3ccccc3[nH]c2=O)c1 — activity vs control (enzyme activity; inhibitor; 1 µM): 105%
Cc1[nH]c(/C=C2\C(=O)Nc3ccc(F)cc32)c(C)c1C(=O)N[C@H]1CCN(C(=O)N(C)C)C1 — remaining activity (enzyme activity; inhibitor; 0.1 µM): 97%
CCCOc1ccc([C@H]2[C@H](C(=O)O)[C@@H](c3ccc4c(c3)OCO4)CN2CC(=O)Nc2c(CC)cccc2CC)cc1 — remaining binding (cell-free assay; competition with immobilised ligand; 1 µM): 100%
O=C1Nc2ccc(Cl)cc2C1=Cc1cc(Cl)c(O)c(Cl)c1 — remaining signal (cell-free assay; 0.5 µM): 76.9%
O=C(NCCCC1CCCCC1)c1ccc(CNC(=O)c2cnn(-c3ccccc3)c2C(F)(F)F)cc1 — remaining binding (cell-free assay; competition with immobilised ligand; 0.1 µM): 100%
Cc1ccc(NC(=O)c2ccc(C)c(C(F)(F)F)c2)cc1C#Cc1nn(C2CCC(O)CC2)c2ncnc(N)c12 (centres unmarked) — remaining signal (cell-free assay; 10 µM): 87%
CCCOc1ccc(OC)c(F)c1C(=O)c1ccc(C(=O)N[C@@H]2CNC[C@H]2NC(=O)c2ccc3[nH]ncc3c2)cc1 — remaining activity (enzyme activity; inhibitor; 10 µM): 74%
Nc1ncnc2occ(-c3ccc(NC(=O)Nc4cc(C(F)(F)F)ccc4F)cc3)c12 — remaining activity (enzyme activity; inhibitor; 20 µM): 0%
Oc1ccc(-c2nc(-c3ccncc3)c(-c3ccc(F)cc3)[nH]2)cc1 — remaining signal (cell-free assay; 0.5 µM): 104%
O=C(CSc1nc2nccnc2c(=O)n1CCc1ccccc1)Nc1nccs1 — inhibition (enzyme activity; inhibitor; 10 µM): 2%
COc1cc2c(cc1OC)-c1[nH]nc(Nc3cccc(F)c3)c1C2 — remaining signal (cell-free assay; 0.5 µM): 45.3%
CCN(CC)c1ccc(C2=NNC(=O)CC2C)cc1[N+](=O)[O-] (centres unmarked) — remaining activity (enzyme activity; inhibitor; 10 µM): 6%
Cc1ccc(C(=O)NCc2ccsc2)cc1C#Cc1cn(C(C)C)c2ncnc(N)c12 — activity vs control (enzyme activity; inhibitor; 1 µM): 20%
Cn1nc(C(F)(F)F)cc1-c1cnc(N2CCc3cc(S(=O)(=O)Nc4c(F)cc(Cl)cc4F)cc(N4CCCC4=O)c32)nc1 — remaining binding (cell-free assay; competition with immobilised ligand; 1 µM): 90%
Cc1ccc(C(=O)Nc2ccc(CN3CCN(C)CC3)c(C(F)(F)F)c2)cc1C#Cc1cnc2cccnn12 — remaining activity (enzyme activity; inhibitor; 23.5 nM): 1.6%
COc1cccc(CNC(=O)c2nc3scc(COCc4ccc(C(=O)O)cc4)c3c(=O)[nH]2)c1 — remaining binding (cell-free assay; competition with immobilised ligand; 1 µM): 99%
Fc1cccc(-n2cnc3c(NCc4nc5c(F)c(F)ccc5[nH]4)nc(N4CCOCC4)nc32)c1 — binding vs control (binding; competition with immobilised ligand; 10 µM): 91%
NS(=O)(=O)c1cc(NC(=O)Cc2ccccc2)ccc1Oc1cccc(Cl)c1 — remaining binding (cell-free assay; competition with immobilised ligand; 1 µM): 76%
N#CCCc1ccc2c(c1)-c1[nH]c3ccc([N+](=O)[O-])cc3c1CC(=O)N2 — remaining signal (cell-free assay; 0.5 µM): 83.9%
CS(=O)(=O)N1CCCC(NC(=O)[C@H](CCC2CCCCC2)NC(=O)c2ccc(CNc3ncnc4c3nnn4-c3ccccc3)cc2)C1 (some centres unmarked) — remaining binding (cell-free assay; competition with immobilised ligand; 0.1 µM): 86%
CN(C)c1ccc(C=C2C(=O)Nc3ccccc32)cc1 — remaining activity (enzyme activity; inhibitor; 0.5 µM): 85.8%
O=C(Nc1ccc(Oc2ccc(F)cc2)cc1)N1CCc2ncccc2[C@H]1c1ccc(F)cc1 — remaining binding (cell-free assay; competition with immobilised ligand; 1 µM): 100%
CCN(CC)CCNC(=O)c1c(C)[nH]c(/C=C2\C(=O)Nc3ccc(F)cc32)c1C — remaining signal (cell-free assay; 0.5 µM): 17.6%
